Experimental data: ChEMBL document CHEMBL3822416, “Design, Synthesis, and Structure-Activity Relationship Study of Novel Indole-2-carboxamide Derivatives as Anti-inflammatory Agents for the Treatment of Sepsis” (J Med Chem, 2016)
Calls of active or inactive are those of the source. The calls are words filed in the database; no cut-off is given here.

What was measured:
RAW264.7 [1] = assay: Inhibition of LPS-induced TNF-alpha production in mouse RAW264.7 cells at 10 uM preincubated for 30 mins prior to LPS challenge measured after 24 hrs by ELISA; assay type: functional
How it was run: (§1)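 RAW 264.7 cells (ATCC) were grown in DMEM with 10% FBS and penicillin/streptomycin at 37 °C, 5% CO2. Cells were seeded at 400,000/well and incubated for 24 h, pretreated with compound for 30 min, then given 0.5 µg/mL LPS for 24 h. Medium TNF-α or IL-6 was measured by ELISA and normalized to total protein of viable cell pellets.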

RAW264.7 [2] = assay: Inhibition of LPS-induced IL6 production in mouse RAW264.7 cells at 10 uM preincubated for 30 mins prior to LPS challenge measured after 24 hrs by ELISA; assay type: functional; how it was run: as §1
RAW264.7 [3] = assay: Inhibition of LPS-induced TNF-alpha production in mouse RAW264.7 cells preincubated for 30 mins prior to LPS challenge measured after 24 hrs by ELISA; assay type: functional, cell-based; how it was run: as §1
RAW264.7 [4] = assay: Inhibition of LPS-induced IL6 production in mouse RAW264.7 cells preincubated for 30 mins prior to LPS challenge measured after 24 hrs by ELISA; assay type: functional, cell-based; how it was run: as §1
Mus musculus [5] = assay: Downregulation of IL-33 mRNA level in lung of LPS-induced C57BL/6 mouse sepsis model at 10 mg/kg, iv administered 15 mins prior to LPS challenge measured after 6 hrs by RT-qPCR analysis; assay type: functional, organism-based
How it was run: (§2)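 Male C57BL/6 mice were given 10 mg/kg by tail-vein injection 15 min before 20 mg/kg LPS and killed after 6 h; lungs were harvested. RNA was extracted with TRIZOL and quantified by real-time quantitative PCR as relative mRNA amount.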

Mus musculus [6] = assay: Antiinflammatory activity in LPS-induced C57BL/6 mouse sepsis model assessed as inhibition of macrophage infiltration in lung at 10 mg/kg, iv administered 15 mins prior to LPS challenge measured after 6 hrs by F4/80 and hematoxylin-staining based microscopy; assay type: functional, organism-based
How it was run: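 C57BL/6 males were dosed with 10 mg/kg iv (tail vein) 15 min before 20 mg/kg LPS and sacrificed 6 h later. Paraffin lung sections had antigen retrieval by pressure cooker in 10 mM citrate pH 6.5, then H2O2, 5% BSA block, anti-F4/80 overnight at 4 °C, HRP secondary, DAB and hematoxylin counterstain. The % F4/80-positive cells was counted in 10 random 200× fields per section.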

Mus musculus [7] = assay: Downregulation of IL-12 mRNA level in lung of LPS-induced C57BL/6 mouse sepsis model at 10 mg/kg, iv administered 15 mins prior to LPS challenge measured after 6 hrs by RT-qPCR analysis; assay type: functional, organism-based; how it was run: as §2
Mus musculus [8] = assay: Downregulation of TNF-alpha mRNA level in lung of LPS-induced C57BL/6 mouse sepsis model at 10 mg/kg, iv administered 15 mins prior to LPS challenge measured after 6 hrs by RT-qPCR analysis; assay type: functional, organism-based; how it was run: as §2
Mus musculus [9] = assay: Antiinflammatory activity in LPS-induced C57BL/6 mouse sepsis model assessed as decrease in pulmonary lobule structural changes at 10 mg/kg, iv administered 15 mins prior to LPS challenge measured after 6 hrs by hematoxylin and eosin staining; assay type: functional, organism-based
How it was run: (§3)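 Male C57BL/6 mice (18-22 g), randomized into groups. Compound at 10 mg/kg was given by tail-vein injection 15 min before LPS 20 mg/kg; controls received saline. Animals were sacrificed 6 h after LPS. Lung was fixed in 4% paraformaldehyde, paraffin-embedded, cut at 5 µm and H&E stained. A pathologist, blinded, scored alveolar congestion, hemorrhage, neutrophil infiltration and alveolar wall thickness/hyaline membrane.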

Mus musculus [10] = assay: Downregulation of IL-6 mRNA level in lung of LPS-induced C57BL/6 mouse sepsis model at 10 mg/kg, iv administered 15 mins prior to LPS challenge measured after 6 hrs by RT-qPCR analysis; assay type: functional, organism-based; how it was run: as §2
Mus musculus [11] = assay: Downregulation of COX2 mRNA level in lung of LPS-induced C57BL/6 mouse sepsis model at 10 mg/kg, iv administered 15 mins prior to LPS challenge measured after 6 hrs by RT-qPCR analysis; assay type: functional, organism-based; how it was run: as §2
Mus musculus [12] = assay: Antiinflammatory activity in LPS-induced C57BL/6 mouse sepsis model assessed as reduction in airspace inflammation in lung at 10 mg/kg, iv administered 15 mins prior to LPS challenge measured after 6 hrs by hematoxylin and eosin staining; assay type: functional, organism-based; how it was run: as §3
Mus musculus [13] = assay: Decrease in MPO activity in C57BL/6 mouse lung at 10 mg/kg, iv after 6 hrs in presence of O-dianisidine dihydrochloride relative to control; assay type: ADME, organism-based; conditions: in vivo
How it was run: (§4)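 Mice were given 10 mg/kg iv 15 min before 20 mg/kg LPS or without LPS; saline served as control, and animals were killed 6 h later. Lung supernatants were incubated with 0.01% H2O2 and O-dianisidine dihydrochloride 0.167 mg/mL for 30 min, with absorbance change at 460 nm. One unit degrades 1 µmol peroxide/min at 37 °C; values are expressed as units/g lung.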

Mus musculus [14] = assay: Downregulation of IL-1beta mRNA level in lung of LPS-induced C57BL/6 mouse sepsis model at 10 mg/kg, iv administered 15 mins prior to LPS challenge measured after 6 hrs by RT-qPCR analysis; assay type: functional, organism-based; how it was run: as §2
Mus musculus [15] = assay: Antiinflammatory activity in LPS-induced C57BL/6 mouse sepsis model assessed as inhibition of neutrophils infiltration in lung by measuring MPO activity at 10 mg/kg, iv administered 15 mins prior to LPS challenge measured after 6 hrs in presence of O-dianisidine dihydrochloride relative to control; assay type: functional, organism-based; how it was run: as §4
[16] = Mus musculus, RAW264.7, read-out: IC50

SMILES	inhibition at 10 µM (RAW264.7 [2]) [%]	inhibition at 10 µM (RAW264.7 [1]) [%]	further results
Cc1ccc(COc2ccc(NC(=O)c3cc4cc([N+](=O)[O-])ccc4[nH]3)cc2)cc1	1.98		inhibition (RAW264.7 [1]): inactive
CN1CCN(c2ccc(NC(=O)c3cc4cc(N)ccc4n3Cc3ccc(C(F)(F)F)cc3)cc2)CC1			IC50 (RAW264.7 [3]; raw264.7): Not Active; IC50 (RAW264.7 [4]; raw264.7): Not Active
C=CCn1c(C(=O)Nc2ccc(N3CCN(C)CC3)cc2)cc2cc([N+](=O)[O-])ccc21	58.2	12.7	
O=C(Nc1ccc(OCc2cccc(F)c2)c(Cl)c1)c1cc2cc([N+](=O)[O-])ccc2[nH]1			inhibition (RAW264.7 [1]): inactive; inhibition (RAW264.7 [2]): inactive
CC(C)=CCOc1ccc(NC(=O)c2cc3cc([N+](=O)[O-])ccc3[nH]2)cc1	56.5	38.6	
O=C(Nc1ccc(OCc2c(Cl)cccc2Cl)c(Cl)c1)c1cc2cc([N+](=O)[O-])ccc2[nH]1	29.8		inhibition (RAW264.7 [1]): inactive
CN1CCN(c2ccc(NC(=O)c3cc4cc([N+](=O)[O-])ccc4n3C)cc2)CC1	87.2	16	
O=C(Nc1ccc(OCc2ccc(C(F)(F)F)cc2)c(Cl)c1)c1cc2cc([N+](=O)[O-])ccc2[nH]1	29.2		inhibition (RAW264.7 [1]): inactive
COc1ccc(Cn2c(C(=O)Nc3ccc(N4CCN(C)CC4)cc3)cc3cc([N+](=O)[O-])ccc32)cc1	64.3	41.4	
O=C(Nc1ccc(N2CCOCC2)cc1)c1cc2cc([N+](=O)[O-])ccc2[nH]1	38	18	
O=C(Nc1ccc(OCc2cccc(F)c2)cc1)c1cc2cc([N+](=O)[O-])ccc2[nH]1	4.42		inhibition (RAW264.7 [1]): inactive
COc1cc(COc2ccc(NC(=O)c3cc4cc([N+](=O)[O-])ccc4[nH]3)cc2Cl)cc(OC)c1	29	7.67	
O=C(Nc1ccccc1)c1cc2cc([N+](=O)[O-])ccc2[nH]1	49.6	17.5	
COc1cc(NC(=O)c2cc3cc([N+](=O)[O-])ccc3[nH]2)cc(OC)c1OC	62.3	45.8	
Cc1ccc(C)c(COc2ccc(NC(=O)c3cc4cc([N+](=O)[O-])ccc4[nH]3)cc2Cl)c1	24.9	2.89	
C=CC(=O)Nc1ccc2c(c1)cc(C(=O)Nc1ccc(N3CCN(C)CC3)cc1)n2Cc1ccc(C(F)(F)F)cc1			IC50 (RAW264.7 [3]; [16]): 1.05 µM; IC50 (RAW264.7 [4]; [16]): 6.28 µM
CN1CCN(c2ccc(NC(=O)c3cc4cc([N+](=O)[O-])ccc4n3Cc3cccc(F)c3)cc2)CC1	86.4	22.8	
COc1ccc(CCNC(=O)c2cc3cc([N+](=O)[O-])ccc3[nH]2)cc1	11.8	9.75	
CN1CCN(c2ccc(NC(=O)c3cc4cc([N+](=O)[O-])ccc4[nH]3)cc2)CC1	91	62.5	

SMILES	inhibition at 10 µM (RAW264.7 [2]) [%]	inhibition at 10 µM (RAW264.7 [1]) [%]	further results
O=C(Nc1ccc(OCc2ccccc2)c(Cl)c1)c1cc2cc([N+](=O)[O-])ccc2[nH]1	21.5		inhibition (RAW264.7 [1]): inactive
COc1ccc(NC(=O)c2cc3cc([N+](=O)[O-])ccc3[nH]2)cc1	52.8	8.17	
CCOc1ccc(NC(=O)c2cc3cc([N+](=O)[O-])ccc3[nH]2)cc1	41.1	33.8	
CN1CCN(c2ccc(NC(=O)c3cc4cc([N+](=O)[O-])ccc4n3Cc3ccc(Cl)cc3)cc2)CC1	97.2	67	
COc1cccc(COc2ccc(NC(=O)c3cc4cc([N+](=O)[O-])ccc4[nH]3)cc2Cl)c1	21.9		inhibition (RAW264.7 [1]): inactive
O=C(NCCc1ccccc1)c1cc2cc([N+](=O)[O-])ccc2[nH]1	8.71	2.58	
CN1CCN(c2ccc(NC(=O)c3cc4cc([N+](=O)[O-])ccc4n3Cc3c(Cl)cccc3Cl)cc2)CC1	93.3	52.7	
CN1CCN(c2ccc(NC(=O)c3cc4cc(NC(=O)CCl)ccc4n3Cc3ccc(C(F)(F)F)cc3)cc2)CC1			IC50 (RAW264.7 [3]; [16]): 6.03 µM; IC50 (RAW264.7 [4]; [16]): 2.99 µM
CCCn1c(-c2c[nH]c3ncccc23)nc2ccc(N3CCN(C)CC3)nc21	69.5	67.3	Activity (Mus musculus [5]): Active; inhibition (Mus musculus [6]): Active; Activity (Mus musculus [7]): Active; Activity (Mus musculus [8]): Active; Activity (Mus musculus [9]): Active; Activity (Mus musculus [10]): Active; Activity (Mus musculus [11]): inactive; Activity (Mus musculus [12]): Active; Activity (Mus musculus [13]): Non-toxic; Activity (Mus musculus [14]): inactive; inhibition (Mus musculus [15]): Active
Cc1cc2cc(NC(=O)c3cc4cc([N+](=O)[O-])ccc4[nH]3)ccc2[nH]1	37	7.53	
COc1cc(NC(=O)c2cc3cc([N+](=O)[O-])ccc3[nH]2)cc(OC)c1	31.3	17.2	
COc1ccc(COc2ccc(NC(=O)c3cc4cc([N+](=O)[O-])ccc4[nH]3)cc2Cl)cc1	24.8		inhibition (RAW264.7 [1]): inactive
COc1ccc2c(c1)c(CC(=O)O)c(C)n2C(=O)c1ccc(Cl)cc1 [INDOMETHACIN]	53.6	24.1	
CN1CCN(c2ccc(NC(=O)c3cc4cc([N+](=O)[O-])ccc4n3Cc3ccc(C(F)(F)F)cc3)cc2)CC1	98.7	75.1	IC50 (RAW264.7 [3]; [16]): 2.74 µM; IC50 (RAW264.7 [4]; [16]): 5.09 µM
CN1CCN(c2ccc(NC(=O)c3cc4cc([N+](=O)[O-])ccc4n3Cc3ccc(Br)cc3)cc2)CC1	93	31.1	
O=C(Nc1ccc(OCc2ccc(Cl)cc2)cc1)c1cc2cc([N+](=O)[O-])ccc2[nH]1	4.28		inhibition (RAW264.7 [1]): inactive
O=C(Nc1ccc(OCc2cc(F)cc(F)c2)cc1)c1cc2cc([N+](=O)[O-])ccc2[nH]1	11.2		inhibition (RAW264.7 [1]): inactive
CCC(=O)Nc1ccc2c(c1)cc(C(=O)Nc1ccc(N3CCN(C)CC3)cc1)n2Cc1ccc(C(F)(F)F)cc1			IC50 (RAW264.7 [3]; [16]): 4.1 µM; IC50 (RAW264.7 [4]; [16]): 3.33 µM
CN1CCN(c2ccc(NC(=O)c3cc4cc(NS(C)(=O)=O)ccc4n3Cc3ccc(C(F)(F)F)cc3)cc2)CC1			IC50 (RAW264.7 [3]; [16]): 1.97 µM; IC50 (RAW264.7 [4]; [16]): 4.91 µM
